From ChEMBL document CHEMBL1151782, “Evaluation of new migrastatin and dorrigocin congeners unveils cell migration inhibitors with dramatically improved potency” (Bioorg Med Chem Lett, 2008)

Experiments:
MDA-MB-231 [1] = experiment: Inhibition of human MDA-MB-231 cell migration after 4 days by scratch wound healing assay; type: functional, cell-based; conditions: MDA-MB-231, 96 h
Outline: (§1)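 Wounds were scratched through confluent cell monolayers with a floating pin tool, then compounds were added at concentrations chosen to avoid cytotoxicity. Plates were incubated 4 days at 37°C, then fixed and stained. Fluorescence in the wound area quantified wound closure, and IC50 for inhibition of wound healing was reported.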

4T1 [2] = experiment: Inhibition of cell migration of mouse 4T1 cells after 4 days by scratch wound healing assay; type: functional, cell-based; conditions: 4T1, 96 h; outline: as §1
MDA-MB-231 [3] = experiment: Cytotoxicity against human MDA-MB-231 cells; type: functional, cell-based
4T1 [4] = experiment: Cytotoxicity against […] cells; type: functional, cell-based
[5] = Metabolic stability in mouse plasma assessed as half life; type: ADME, cell-free

IC50 (MDA-MB-231 [1]) | IC50 (4T1 [2]) | SMILES | IC50 (MDA-MB-231 [3]) | IC50 (4T1 [4]) | half-life [5]
> 100 µM | > 100 µM | C/C1=C/[C@@H](C)[C@H](O)C/C=C/CC/C=C/C(=O)O[C@@H]1[C@H](C)C(=O)/C=C/CC1CC(=O)NC(=O)C1 | > 100 µM | 8.5 µM | –
> 100 µM | > 100 µM | CO[C@H]1/C=C/CC/C=C/C(=O)O[C@H]([C@H](C)C(=O)/C=C/CC2CC(=O)NC(=O)C2)/C(C)=C\[C@@H](C)[C@@H]1O | > 100 µM | > 100 µM | –
> 100 µM | > 100 µM | CO[C@@H](/C=C/CC/C=C/C(=O)O)[C@@H](O)[C@H](C)/C=C(\C)[C@H](O)[C@H](C)C(=O)C[C@H](O)CC1CC(=O)NC(=O)C1 | > 100 µM | 20 µM | –
0.07 µM | > 0.33 µM | C/C1=C/[C@@H](C)CC/C=C/CC/C=C/C(=O)O[C@@H]1[C@H](C)C(=O)C[C@H](O)CC1CC(=O)NC(=O)C1 | 1 µM | 0.98 µM | –
> 100 µM | > 100 µM | C/C(=C\[C@@H](C)[C@H](O)C/C=C/CC/C=C/C(=O)O)[C@H](O)[C@H](C)C(=O)CCCC1CC(=O)NC(=O)C1 | > 100 µM | > 100 µM | –
> 100 µM | > 100 µM | C/C(=C\[C@H](C)C(=O)CCCC1CC(=O)NC(=O)C1)[C@H](O)[C@@H](C)[C@H](O)[C@@H](O)/C=C/CC/C=C/C(=O)O | > 100 µM | > 100 µM | –
> 100 µM | > 100 µM | C/C(=C\[C@@H](C)CC/C=C/CC/C=C/C(=O)O)[C@H](O)[C@H](C)C(=O)C[C@H](O)CC1CC(=O)NC(=O)C1 | > 100 µM | > 100 µM | –
> 100 µM | > 100 µM | C/C(=C\[C@H](C)C(=O)CCCC1CC(=O)NC(=O)C1)[C@H](O)[C@@H](C)[C@H](O)C/C=C/CC/C=C/C(=O)O | > 100 µM | > 100 µM | –
> 100 µM | > 100 µM | C/C1=C/[C@@H](C)[C@H](O)C/C=C/CC/C=C/C(=O)O[C@@H]1[C@H](C)C(=O)C[C@H](O)CC1CC(=O)NC(=O)C1 | > 100 µM | > 100 µM | –
> 100 µM | > 100 µM | C/C1=C/[C@@H](C)[C@H](O)C/C=C/CC/C=C/C(=O)O[C@@H]1[C@H](C)C(=O)CCCC1CC(=O)NC(=O)C1 | > 100 µM | > 100 µM | –
> 100 µM | > 100 µM | C/C(=C\[C@@H](C)[C@H](O)C/C=C/CC/C=C/C(=O)O)[C@@H](O)[C@H](C)C(=O)CCCC1CC(=O)NC(=O)C1 | > 100 µM | > 100 µM | –
> 100 µM | > 100 µM | C/C1=C/[C@@H](C)[C@H](O)[C@@H](O)/C=C/CC/C=C/C(=O)O[C@@H]1[C@H](C)C(=O)/C=C/CC1CC(=O)NC(=O)C1 | 29 µM | 32 µM | –
1.8 µM | 1.8 µM | CO[C@H]1/C=C/CC/C=C/C(=O)O[C@H]([C@H](C)C(=O)C[C@H](O)CC2CC(=O)NC(=O)C2)/C(C)=C\[C@@H](C)[C@@H]1O | 5.2 µM | 5.3 µM | –
> 100 µM | > 100 µM | C/C1=C/[C@@H](C)C[C@@H](O)/C=C/CC/C=C/C(=O)O[C@@H]1[C@H](C)C(=O)C[C@H](O)CC1CC(=O)NC(=O)C1 | 13 µM | 10 µM | –
> 100 µM | > 100 µM | C/C(=C\[C@@H](C)[C@H](O)[C@@H](O)/C=C/CC/C=C/C(=O)O)[C@@H](O)[C@H](C)C(=O)CCCC1CC(=O)NC(=O)C1 | > 100 µM | > 100 µM | –
> 100 µM | > 100 µM | C/C1=C/[C@@H](C)[C@H](O)[C@@H](O)/C=C/CC/C=C/C(=O)O[C@@H]1[C@H](C)C(=O)CCCC1CC(=O)NC(=O)C1 | > 100 µM | 44 µM | –
> 100 µM | > 100 µM | CO[C@@H](/C=C/CC/C=C/C(=O)O)[C@@H](O)[C@H](C)[C@@H](O)/C(C)=C/[C@H](C)C(=O)C[C@H](O)CC1CC(=O)NC(=O)C1 | > 100 µM | > 100 µM | –
> 100 µM | > 100 µM | C/C(=C\[C@@H](C)CC/C=C/CC/C=C/C(=O)O)[C@@H](O)[C@H](C)C(=O)C[C@H](O)CC1CC(=O)NC(=O)C1 | > 100 µM | 81 µM | –
> 100 µM | > 100 µM | C/C(=C\[C@@H](C)[C@H](O)[C@@H](O)/C=C/CC/C=C/C(=O)O)[C@H](O)[C@H](C)C(=O)CCCC1CC(=O)NC(=O)C1 | > 100 µM | > 100 µM | –

SMILES | IC50 (MDA-MB-231 [1]) | IC50 (4T1 [2]) | IC50 (MDA-MB-231 [3]) | IC50 (4T1 [4]) | half-life [5]
CO[C@@H](/C=C/CC/C=C/C(=O)O)[C@@H](O)[C@H](C)/C=C(\C)[C@@H](O)[C@H](C)C(=O)CCCC1CC(=O)NC(=O)C1 | > 100 µM | > 100 µM | > 100 µM | > 100 µM | –
CO[C@H]1/C=C/CC/C=C/C(=O)O[C@H]([C@H](C)C(=O)CCCC2CC(=O)NC(=O)C2)/C(C)=C\[C@@H](C)[C@@H]1O [MIGRASTATIN] | 17 µM | 14 µM | 4.6 µM | 5.8 µM | 5 min
CO[C@@H](/C=C/CC/C=C/C(=O)O)[C@@H](O)[C@H](C)C(O)/C(C)=C/[C@H](C)C(=O)CCCC1CC(=O)NC(=O)C1 (stereo partly drawn) | > 100 µM | > 100 µM | > 100 µM | > 100 µM | –
CO[C@@H](/C=C/CC/C=C/C(=O)O)[C@@H](O)[C@H](C)/C=C(\C)[C@H](O)[C@H](C)C(=O)CCCC1CC(=O)NC(=O)C1 [DORRIGOCIN A] | > 100 µM | > 100 µM | > 100 µM | > 100 µM | –
